Source: publication PMC12086819 (RSC Advances, 2025)
Entries after “also recorded” stand apart in the source; their conditions may differ. Like-named read-outs stand apart in the source and are kept apart here.

Experiments:
NIH-3T3 cells = experiment: MTT cytotoxicity assay in non-cancerous NIH-3T3 cells; format: cell-based, mouse; conditions: for IC50: Mus musculus; for cytotoxic effect on non-cancerous NIH-3T3 cells (in words): NIH-3T3 mouse embryonic fibroblast, treatment up to 48 h
In short: (§1)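 Cells (A549 or NIH-3T3) were seeded at 5 × 10^3 per well and grown 24 h at 37 °C, 5% CO2, then given increasing concentrations for 24 h and 48 h. DMSO/medium served as negative control and cisplatin as standard. MTT (5 mg mL−1 stock) was added for 4 h at 37 °C, formazan was dissolved in DMSO, and A595 was read. Triplicate means were used; IC50 came from dose–response inhibition curves.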

A549 cells [1] = experiment: AO/EB and Hoechst 33258 staining assay; format: cell-based, human; conditions: A549 cells treated at respective IC50 concentration, 24 h and 48 h
In short: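 A549 cells were seeded at 5 × 10^4 per well and grown 24 h at 37 °C, 5% CO2, then exposed at the respective IC50 concentration for 24 h and 48 h, alongside untreated and cisplatin controls. Staining used either AO/EB solution (100 μg per mL each) or Hoechst 33258 solution (100 μg per mL). Cells were examined and counted by fluorescence microscopy within 20 min.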

A549 cells [2] = experiment: Intracellular ROS generation; format: cell-based, human; conditions: IC50 concentrations, DCFH-DA, 0-24 h
In short: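 Cells were seeded at 3.0 × 10^4 cells per mL in 24-well plates for 24 h, then dosed at 24 h IC50 concentrations with added 100 μM H2O2 solution. After 10 μM DCFH-DA solution was added, plates were held 10 min in the dark. DCF fluorescence (ex 488/em 510 nm) was read at 0, 2, 4, 6, 8, 12 and 24 h and expressed as fold change versus untreated control. Triplicates, mean ± SD.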

A549 cells [3] = experiment: MTT cytotoxicity assay against the A549 lung cancer cell line; format: cell-based, human; conditions: for cytotoxic activity compared with cisplatin: MTT
In short: as §1

[4] = NIH3T3, 24 h, read-out: IC50 at 24 h
[5] = NIH3T3, 48 h, read-out: IC50 at 48 h

Question: `Cc1cc(C)c(C2CN(C)C3(C(=O)Nc4ccccc43)C2C(=O)c2ccccc2)c(C)c1` (stereo not drawn) [4a, 3′-Benzoyl-4′-mesityl-1′-methylspiro[indoline-3,2′-pyrrolidin]-2-one] was tested. Which IC50 (NIH-3T3 cells; [4]) did it give?
Answer: > 100 µM

Question: And the IC50 (NIH-3T3 cells; [5])?
Answer: 25.4 ± 3.74 µM

Question: What about the “apoptosis induction (AO/EB and Hoechst staining)” value (“apoptosis induction” below) (A549 cells [1]) of the same molecule?
Answer: apoptosis-inducing capabilities

Question: And the “DCF fluorescent intensity compared with the untreated control group” value (A549 cells [2])?
Answer: Not much difference

Question: What does the source list for `Cc1cc(C)c(C2CN(C)C3(C(=O)Nc4ccccc43)C2C(=O)c2ccc(F)cc2)c(C)c1` (stereo not drawn) [4b, 3′-(4-Fluorobenzoyl)-4′-mesityl-1′-methylspiro[indoline-3,2′-pyrrolidin]-2-one]?
Answer: IC50 (NIH-3T3 cells; [4]): > 100 µM; IC50 (NIH-3T3 cells; [5]): 32.8 ± 5.95 µM; DCF fluorescent intensity compared with the untreated control group (A549 cells [2]): Not much difference

Question: With `Cc1cc(C)c(C2CN(C)C3(C(=O)Nc4ccccc43)C2C(=O)c2ccc(Cl)cc2)c(C)c1` (stereo not drawn) [4c, 3′-(4-Chlorobenzoyl)-4′-mesityl-1′-methylspiro[indoline-3,2′-pyrrolidin]-2-one] as the molecule, how does the “cytotoxic activity compared with cisplatin” value (A549 cells [3]) read?
Answer: better activity than cisplatin

Question: What about the IC50 (NIH-3T3 cells; [4]) of the same molecule?
Answer: > 100 µM

Question: What about the IC50 (NIH-3T3 cells; [5]) of the same molecule?
Answer: > 100 µM

Question: For `Cc1cc(C)c(C2CN(C)C3(C(=O)Nc4ccccc43)C2C(=O)c2ccc(Br)cc2)c(C)c1` (stereo not drawn) [4d, 3′-(4-Bromobenzoyl)-4′-mesityl-1′-methylspiro[indoline-3,2′-pyrrolidin]-2-one], which “cytotoxic activity compared with cisplatin” value (A549 cells [3]) is on record?
Answer: better activity than cisplatin

Question: And the IC50 (NIH-3T3 cells; [4])?
Answer: > 100 µM

Question: And the IC50 (NIH-3T3 cells; [5])?
Answer: > 100 µM

Question: Which results are given for `Cc1ccc(C(=O)C2C(c3c(C)cc(C)cc3C)CN(C)C23C(=O)Nc2ccccc23)cc1` (stereo not drawn) [4e, 4′-Mesityl-1′-methyl-3′-(4-methylbenzoyl)spiro[indoline-3,2′-pyrrolidin]-2-one]?
Answer: cytotoxic activity compared with cisplatin (A549 cells [3]): better activity than cisplatin; IC50 (NIH-3T3 cells; [4]): > 100 µM; IC50 (NIH-3T3 cells; [5]): > 100 µM; DCF fluorescent intensity compared with the untreated control group (A549 cells [2]): Not much difference

Question: `Cc1cc(C)c(C2CN(C)C3(C(=O)Nc4ccccc43)C2C(=O)c2cccc(Cl)c2)c(C)c1` (stereo not drawn) [4f, 3′-(3-Chlorobenzoyl)-4′-mesityl-1′-methylspiro[indoline-3,2′-pyrrolidin]-2-one] was tested. Which “reduction in cell viability” value (A549 cells [3]; at 24 and 48 h) did it give?
Answer: No substantial reduction in cell viability

Question: And the IC50 (NIH-3T3 cells; [4])?
Answer: > 100 µM

Question: And the IC50 (NIH-3T3 cells; [5])?
Answer: > 100 µM

Question: How did the IC50 (NIH-3T3 cells; [4]) turn out when `Cc1cccc(C(=O)C2C(c3c(C)cc(C)cc3C)CN(C)C23C(=O)Nc2ccccc23)c1` (stereo not drawn) [4g, 4′-Mesityl-1′-methyl-3′-(3-methylbenzoyl)spiro[indoline-3,2′-pyrrolidin]-2-one] was run?
Answer: > 100 µM

Question: What about the IC50 (NIH-3T3 cells; [5]) of the same molecule?
Answer: 75.3 ± 0.94 µM

Question: What about the “DCF fluorescent intensity compared with the untreated control group” value (A549 cells [2]) of the same molecule?
Answer: Not much difference

Question: With `Cc1cc(C)c(C2C3CCCN3C3(C(=O)Nc4ccccc43)C2C(=O)c2ccccc2)c(C)c1` (stereo not drawn) [5a, 2′-Benzoyl-1′-mesityl-1′,2′,5′,6′,7′,7a′-hexahydrospiro[indoline-3,3′-pyrrolizin]-2-one] as the molecule, how does the “cytotoxic activity compared with cisplatin” value (A549 cells [3]) read?
Answer: better activity than cisplatin

Question: What about the IC50 (NIH-3T3 cells; [4]) of the same molecule?
Answer: > 100 µM

Question: And the IC50 (NIH-3T3 cells; [5])?
Answer: 72 ± 4.45 µM

Question: `Cc1cc(C)c(C2C3CCCN3C3(C(=O)Nc4ccccc43)C2C(=O)c2ccc(F)cc2)c(C)c1` (stereo not drawn) [5b, 2′-(4-Fluorobenzoyl)-1′-mesityl-1′,2′,5′,6′,7′,7a′-hexahydrospiro[indoline-3,3′-pyrrolizin]-2-one] was tested. Which “cytotoxic activity compared with cisplatin” value (A549 cells [3]) did it give?
Answer: better activity than cisplatin

Question: And the IC50 (NIH-3T3 cells; [4])?
Answer: > 100 µM

Question: And the IC50 (NIH-3T3 cells; [5])?
Answer: 69.9 ± 1.3 µM

Question: How did the “cytotoxic activity compared with cisplatin” value (A549 cells [3]) turn out when `Cc1cc(C)c(C2C3CCCN3C3(C(=O)Nc4ccccc43)C2C(=O)c2ccc(Cl)cc2)c(C)c1` (stereo not drawn) [5c, 2′-(4-Chlorobenzoyl)-1′-mesityl-1′,2′,5′,6′,7′,7a′-hexahydrospiro[indoline-3,3′-pyrrolizin]-2-one] was run?
Answer: better activity than cisplatin

Question: What about the IC50 (NIH-3T3 cells; [4]) of the same molecule?
Answer: > 100 µM

Question: What about the IC50 (NIH-3T3 cells; [5]) of the same molecule?
Answer: 72.1 ± 0.95 µM

Question: What about the “DCF fluorescent intensity compared with the untreated control group” value (A549 cells [2]) of the same molecule?
Answer: Not much difference

Question: What does the source list for `Cc1cc(C)c(C2C3CCCN3C3(C(=O)Nc4ccccc43)C2C(=O)c2ccc(Br)cc2)c(C)c1` (stereo not drawn) [5d, 2′-(4-Bromobenzoyl)-1′-mesityl-1′,2′,5′,6′,7′,7a′-hexahydrospiro[indoline-3,3′-pyrrolizin]-2-one]?
Answer: cytotoxic activity compared with cisplatin (A549 cells [3]): better activity than cisplatin; IC50 (NIH-3T3 cells; [4]): > 100 µM; IC50 (NIH-3T3 cells; [5]): 42.9 ± 1.51 µM

Question: Which IC50 (NIH-3T3 cells; [4]) does the source give for `Cc1ccc(C(=O)C2C(c3c(C)cc(C)cc3C)C3CCCN3C23C(=O)Nc2ccccc23)cc1` (stereo not drawn) [5e, 1′-Mesityl-2′-(4-methylbenzoyl)-1′,2′,5′,6′,7′,7a′-hexahydrospiro[indoline-3,3′-pyrrolizin]-2-one] here?
Answer: > 100 µM

Question: What about the IC50 (NIH-3T3 cells; [5]) of the same molecule?
Answer: > 100 µM

Question: What about the “cytotoxic effect on non-cancerous NIH-3T3 cells (in words)” value (NIH-3T3 cells) of the same molecule?
Answer: non-cytotoxic; also recorded: no cytotoxic effects

Question: And the “apoptosis induction” value (A549 cells [1])?
Answer: higher number of early and late apoptotic cells; also recorded: apoptosis-inducing capabilities

Question: What about the “DCF fluorescent intensity compared with the untreated control group” value (A549 cells [2]) of the same molecule?
Answer: Not much difference

Question: `Cc1cc(C)c(C2C3CCCN3C3(C(=O)Nc4ccccc43)C2C(=O)c2cccc(Cl)c2)c(C)c1` (stereo not drawn) [5f, 2′-(3-Chlorobenzoyl)-1′-mesityl-1′,2′,5′,6′,7′,7a′-hexahydrospiro[indoline-3,3′-pyrrolizin]-2-one] was tested. Which “fold higher activity at 48 h than at 24 h” value (A549 cells [3]; IC50 at 48 h vs 24 h) did it give?
Answer: ~13 fold

Question: What about the IC50 (NIH-3T3 cells; [4]) of the same molecule?
Answer: > 100 µM

Question: What about the IC50 (NIH-3T3 cells; [5]) of the same molecule?
Answer: > 100 µM

Question: And the “cytotoxic effect on non-cancerous NIH-3T3 cells (in words)” value (NIH-3T3 cells)?
Answer: non-cytotoxic; also recorded: no cytotoxic effects

Question: What about the “apoptosis induction” value (A549 cells [1]) of the same molecule?
Answer: higher number of early and late apoptotic cells; also recorded: apoptosis-inducing capabilities; also recorded: induces apoptosis

Question: And the “DCF fluorescent intensity compared with the untreated control group” value (A549 cells [2])?
Answer: Not much difference

Question: For `Cc1cccc(C(=O)C2C(c3c(C)cc(C)cc3C)C3CCCN3C23C(=O)Nc2ccccc23)c1` (stereo not drawn) [5g, 1′-Mesityl-2′-(3-methylbenzoyl)-1′,2′,5′,6′,7′,7a′-hexahydrospiro[indoline-3,3′-pyrrolizin]-2-one], which “cytotoxic activity compared with cisplatin” value (A549 cells [3]) is on record?
Answer: better activity than cisplatin

Question: What about the IC50 (NIH-3T3 cells; [4]) of the same molecule?
Answer: > 100 µM

Question: And the IC50 (NIH-3T3 cells; [5])?
Answer: > 100 µM

Question: With `N.N.[Cl][Pt][Cl]` [Cisplatin, cisplatin, reference compound] as the molecule, how does the “apoptosis induction” value (A549 cells [1]) read?
Answer: distinct changes as an indication of apoptosis and cell death
